Source: ChEMBL document CHEMBL5154796, “Chemical synthesis and pharmacological properties of heparin pentasaccharide analogues” (Eur J Med Chem, 2022)
Activity calls are given as the source filed them. No cut-off for these calls is given here.

Tests used:
[1] = tested on: Rattus norvegicus; test: Antithrombotic activity in Sprague-Dawley rat model of blood stasis-induced venous thrombosis assessed as inhibition of thrombosis rate at 100 nmol/kg, sc measured after 3 hrs; format: functional, organism-based
In short: (§1)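 Male SD rats given 100 nmol/kg s.c.; at 1 or 3 h, anesthetized with 10% chloral hydrate ([…]). Vena cava loosely ligated, collaterals tied, 2% rabbit thromboplastin given i.v., stasis 20 s later and held 20 min. Thrombus removed, dried 24 h at 50 °C, weighed; inhibition versus saline group; n = 6, mean ± SEM.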

[2] = AUC (0 to infinity) in Sprague-Dawley rat at 100 nmol/kg, sc; format: ADME; design: time infinity, dose 100 nmol/kg, route sc; details: in vivo; for AUC(0-inf): Sprague-Dawley, 100 nmol/kg
In short: (§2)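 Plasma level read from anti-FXa activity against a standard curve built by spiking pooled rat platelet-poor plasma with graded compound. Noncompartmental analysis; n = 4-6, mean ± SEM.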

[3] = AUC (0 to 32 hrs) in Sprague-Dawley rat at 100 nmol/kg, sc measured after 32 hrs; format: ADME, organism-based; design: time 32 hrs, dose 100 nmol/kg, route sc; details: in vivo; in short: as §2
[4] = tested on: Plasma; test: Anticoagulant activity in human plasma assessed as prolongation of activated partial thromboplastin time by measuring concentration required to double APTT incubated for 3 mins by coagulometer analysis; format: functional; details: 0.05 h
In short: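 Standard human plasma (45 µL) plus sample (5 µL), 2 min at 37 °C, then APTT reagent for 3 min, then CaCl2; clotting time read on a coagulometer. Clotting time versus concentration fitted linearly; EC2.0 is the concentration doubling clotting time. Run in duplicate.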

[5] = tested on: Plasma; test: Anticoagulant activity in human plasma assessed as prolongation of prothrombin time by measuring concentration required to double PT incubated for 3 mins by coagulometer analysis; format: functional; details: dose 128 µg/ml, 0.05 h
[6] = tested on: Plasma; test: Anticoagulant activity in human plasma assessed as prolongation of thrombin time by measuring concentration required to double TT incubated for 3 mins by coagulometer analysis; format: functional; details: 0.05 h
[7] = target: T1, Coagulation factor X (Homo sapiens, UniProt P00742); test: Inhibition of coagulation factor Xa (unknown origin) using chromogenic substrate incubated for 7 min in presence of antithrombin by absorbance based assay
T1 sequence (P00742 41-179 limits assumed): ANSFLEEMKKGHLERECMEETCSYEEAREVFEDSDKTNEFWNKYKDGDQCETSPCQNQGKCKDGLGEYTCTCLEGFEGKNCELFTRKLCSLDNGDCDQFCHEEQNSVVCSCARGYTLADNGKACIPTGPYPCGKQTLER
T1 sequence (P00742 235-488 limits assumed): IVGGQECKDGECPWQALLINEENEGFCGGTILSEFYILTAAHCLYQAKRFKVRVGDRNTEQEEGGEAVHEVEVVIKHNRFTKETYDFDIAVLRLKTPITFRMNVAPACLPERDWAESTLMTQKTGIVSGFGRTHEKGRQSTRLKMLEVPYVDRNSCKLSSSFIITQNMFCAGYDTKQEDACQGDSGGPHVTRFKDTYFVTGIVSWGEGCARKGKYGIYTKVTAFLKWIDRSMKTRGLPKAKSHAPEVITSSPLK

[8] = target: T1, Coagulation factor X; test: Inhibition of heparin binding to factor 10a using chromogenic substrate incubated for 7 min by absorbance based assay
[9] = tested on: Plasma; test: Anticoagulant activity in human platelet poor plasma assessed as inhibition of thrombin generation incubated for 3 mins by calibrated automated thrombogram analysis; format: functional, cell-free; details: 0.05 h
In short: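 Thrombin generation triggered in human platelet-poor plasma by a phospholipid/tissue factor reagent, monitored by calibrated automated thrombogram with readings every 15 s. Total thrombin taken as area under the thrombin-time curve; IC50 from dose-response. Triplicate.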

[10] = Tmax in Sprague-Dawley rat at 100 nmol/kg, sc; format: ADME; details: in vivo; in short: as §2
[11] = Cmax in Sprague-Dawley rat at 100 nmol/kg, sc; format: ADME; design: dose 100 nmol/kg, route sc; details: in vivo; in short: as §2
[12] = Half life in Sprague-Dawley rat at 100 nmol/kg, sc; format: ADME; details: in vivo; in short: as §2
[13] = Clearance in Sprague-Dawley rat at 100 nmol/kg, sc; format: ADME; details: in vivo; in short: as §2
[14] = Volume of distribution in Sprague-Dawley rat at 100 nmol/kg, sc; format: ADME; details: in vivo; in short: as §2
[15] = tested on: Rattus norvegicus; test: Antithrombotic activity in Sprague-Dawley rat model of blood stasis-induced venous thrombosis assessed as inhibition of thrombosis rate at 100 nmol/kg, sc measured after 1 hr relative to control; format: functional; in short: as §1
[16] = tested on: Rattus norvegicus; test: Antithrombotic activity in Sprague-Dawley rat model of blood stasis-induced venous thrombosis assessed as inhibition of thrombosis rate at 30 nmol/kg, sc measured after 2 hrs relative to control; format: functional
In short: (§3)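 Stasis/thromboplastin vena cava model in male SD rats 2 h after s.c. dosing at 30, 100 or 300 nmol/kg. Thrombus dried 24 h at 50 °C and weighed, then expressed as % of mean thrombus mass in the saline group (100% = no inhibition); n = 8-10, mean ± SEM.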

[17] = tested on: Rattus norvegicus; test: Antithrombotic activity in Sprague-Dawley rat model of blood stasis-induced venous thrombosis assessed as inhibition of thrombosis rate at 100 nmol/kg, sc measured after 2 hrs relative to control; format: functional; in short: as §3
[18] = tested on: Rattus norvegicus; test: Antithrombotic activity in Sprague-Dawley rat model of blood stasis-induced venous thrombosis assessed as inhibition of thrombosis rate at 300 nmol/kg, sc measured after 2 hrs relative to control; format: functional; in short: as §3
[19] = tested on: Rattus norvegicus; test: Antithrombotic activity in Sprague-Dawley rat model of blood stasis-induced venous thrombosis assessed as inhibition of thrombosis rate at 100 nmol/kg, sc measured after 1 hr; format: functional, organism-based; in short: as §1
[20] = tested on: Mus musculus; test: Antithrombotic activity in mouse model of tail-bleeding assessed as increase in blood loss at 2000 nmol/kg, sc; format: functional, organism-based
In short: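 Mouse tail-cut bleeding: 2000 nmol/kg s.c., tail cut 1.5 h after dosing, blood loss measured in µL; normal saline negative control; n ≥ 6, mean ± SEM, one-way ANOVA.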

Row | Compound | inhibition [1] | AUC(0-inf) [2] | AUC(0-t) at 32 h [3] | EC [4] | EC [5] | 2TT [6] | IC50 [7] | IC50 [8] | IC50 [9] | Tmax [10] | Cmax [11] | half-life [12] | CL/F [13] | Vd [14] | inhibition in vivo at 0.1 µmol/kg [15] | inhibition in vivo at 0.03 µmol/kg [16] | inhibition in vivo at 0.1 µmol/kg [17] | inhibition in vivo at 0.3 µmol/kg [18] | inhibition [19] | inhibition [17] | further results
1 | CO[C@H]1O[C@H](COS(=O)(=O)[O-])[C@@H](O[C@@H]2O[C@@H](C(=O)[O-])[C@@H](O[C@H]3O[C@H](COS(=O)(=O)[O-])[C@@H](O[C@@H]4O[C@H](C(=O)[O-])[C@@H](O[C@H]5O[C@H](COS(=O)(=O)[O-])[C@@H](O)[C@H](OC)[C@H]5OS(=O)(=O)[O-])[C@H](OC)[C@H]4O)[C@H](OS(=O)(=O)[O-])[C@H]3OS(=O)(=O)[O-])[C@H](OC)[C@H]2OS(=O)(=O)[O-])[C@H](OS(=O)(=O)[O-])[C@H]1OS(=O)(=O)[O-].[Na+].[Na+].[Na+].[Na+].[Na+].[Na+].[Na+].[Na+].[Na+].[Na+].[Na+] | Active | 15500 ng·h/mL | 14200 ng·h/mL | 48.78 µM | >128 µg/mL | >128 µg/mL | 108 nM | 788 nM | 12500 nM | 1.5 h | 2020 ng/mL | 6.2 h | 0.35 mL/min/kg | 0.131 L/kg | 56.9% | 48.6% | > 70% | 89.5% |  |  | 
2 | CO[C@H]1O[C@H](COS(=O)(=O)[O-])[C@@H](O[C@@H]2O[C@@H](C(=O)[O-])[C@@H](O[C@H]3O[C@H](COS(=O)(=O)[O-])[C@@H](O[C@@H]4O[C@H](C(=O)[O-])[C@@H](O[C@H]5O[C@H](COS(=O)(=O)[O-])[C@@H](O)[C@H](O)[C@H]5NS(=O)(=O)[O-])[C@H](O)[C@H]4O)[C@H](OS(=O)(=O)[O-])[C@H]3NS(=O)(=O)[O-])[C@H](O)[C@H]2OS(=O)(=O)[O-])[C@H](O)[C@H]1NS(=O)(=O)[O-].[Na+].[Na+].[Na+].[Na+].[Na+].[Na+].[Na+].[Na+].[Na+].[Na+] [FONDAPARINUX SODIUM] |  | 1120 ng·h/mL | 1070 ng·h/mL | 51.2 µM | >128 µg/mL | >128 µg/mL | 99.6 nM | 1910 nM | 14500 nM | 0.6 h | 519 ng/mL | 1.2 h | 3.98 mL/min/kg | 0.097 L/kg | 55.7% | < 15% |  | 59.3% | Active | Active | 
3 | CO[C@H]1O[C@H](COS(=O)(=O)[O-])[C@@H](O[C@@H]2O[C@@H](C(=O)[O-])[C@@H](O[C@H]3O[C@H](COS(=O)(=O)[O-])[C@@H](O[C@@H]4O[C@H](C(=O)[O-])[C@@H](O[C@H]5O[C@H](COS(=O)(=O)[O-])[C@@H](OC)[C@H](OS(=O)(=O)[O-])[C@H]5OS(=O)(=O)[O-])[C@H](OC)[C@H]4OC(C)=O)[C@H](OS(=O)(=O)[O-])[C@H]3OS(=O)(=O)[O-])[C@H](OC)[C@H]2OS(=O)(=O)[O-])[C@H](OS(=O)(=O)[O-])[C@H]1OS(=O)(=O)[O-].[Na+].[Na+].[Na+].[Na+].[Na+].[Na+].[Na+].[Na+].[Na+].[Na+].[Na+].[Na+] | Active | 15100 ng·h/mL | 12800 ng·h/mL | 32.47 µM | >128 µg/mL | >128 µg/mL | 88.8 nM | 1130 nM | 14800 nM | 2 h | 1140 ng/mL | 15.1 h | 0.283 mL/min/kg | 0.136 L/kg |  | 33.2% |  |  |  | Active | inhibition [18]: Active; Activity [20]: Active
4 | CO[C@H]1O[C@H](COS(=O)(=O)[O-])[C@@H](O[C@@H]2O[C@@H](C(=O)[O-])[C@@H](O[C@H]3O[C@H](COS(=O)(=O)[O-])[C@@H](O[C@@H]4O[C@H](C(=O)[O-])[C@@H](O[C@H]5O[C@H](COS(=O)(=O)[O-])[C@@H](O)[C@H](OS(=O)(=O)[O-])[C@H]5OS(=O)(=O)[O-])[C@H](OC)[C@H]4O)[C@H](OS(=O)(=O)[O-])[C@H]3OS(=O)(=O)[O-])[C@H](OC)[C@H]2OS(=O)(=O)[O-])[C@H](OS(=O)(=O)[O-])[C@H]1OS(=O)(=O)[O-].[Na+].[Na+].[Na+].[Na+].[Na+].[Na+].[Na+].[Na+].[Na+].[Na+].[Na+].[Na+] |  | 6750 ng·h/mL | 6350 ng·h/mL | 33.05 µM | >128 µg/mL | >128 µg/mL | 94.7 nM | 779 nM | 12400 nM | 1 h | 1250 ng/mL | 4.8 h | 0.633 mL/min/kg | 0.183 L/kg |  | 39.5% |  |  | Active | Active | inhibition [18]: Active
5 | CO[C@H]1O[C@H](COS(=O)(=O)[O-])[C@@H](O[C@@H]2O[C@@H](C(=O)[O-])[C@@H](O[C@H]3O[C@H](COS(=O)(=O)[O-])[C@@H](O[C@@H]4O[C@H](C(=O)[O-])[C@@H](O[C@H]5O[C@H](COS(=O)(=O)[O-])[C@@H](O)[C@H](O)[C@H]5OS(=O)(=O)[O-])[C@H](OC)[C@H]4O)[C@H](OS(=O)(=O)[O-])[C@H]3OS(=O)(=O)[O-])[C@H](OC)[C@H]2OS(=O)(=O)[O-])[C@H](OS(=O)(=O)[O-])[C@H]1OS(=O)(=O)[O-].[Na+].[Na+].[Na+].[Na+].[Na+].[Na+].[Na+].[Na+].[Na+].[Na+].[Na+] |  |  | 17600 ng·h/mL | 40.83 µM | >128 µg/mL | >128 µg/mL | 141 nM | 725 nM | 12200 nM | 2 h | 2040 ng/mL | 6.1 h |  | 0.058 L/kg | 77.8% | < 15% | > 70% | 93.1% |  |  | AUC [2]: 19053.2 ng·h/mL
